From ChEMBL document CHEMBL1240399 (Antimicrob Agents Chemother, 2010) come the findings set out here.

Experiment [1] concerns Pseudomonas aeruginosa. As to the kind of experiment: Antibacterial activity against Pseudomonas aeruginosa NL68 expressing GES-13 beta lactamase. It counts as functional.
Experiment [2] deals with Escherichia coli. As to the kind of experiment: Antibacterial activity against Escherichia coli DH5alpha pB-ges-13 plasmid. The experiment is classed as functional.
Experiment [3] relates to Escherichia coli. As to the kind of experiment: Antibacterial activity against Escherichia coli DH5alpha pB-ges-1. It counts as functional.
Experiment [4] concerns Escherichia coli. As to the kind of experiment: Antibacterial activity against Escherichia coli DH5alpha. It counts as functional.
Experiment [5] concerns Pseudomonas aeruginosa. The experiment can be described thus: Antibacterial activity against Pseudomonas aeruginosa NL68 expressing GES-13 beta lactamase in presence of 4 ug/ml Tazobactam. It counts as functional.
The test system of experiment [6] is Escherichia coli. The experiment can be described thus: microbe, parasite or virus in culture. The settings on record: DH5alpha.
In experiment [7] the test system is Escherichia coli. The experiment can be described thus: microbe, parasite or virus in culture. The conditions noted are these: DH5alpha. This is another data set of the same source.
The test system of experiment [8] is Escherichia coli. The experiment can be described thus: microbe, parasite or virus in culture. The settings on record: DH5alpha. This is another data set of the same source.
Experiment [9] concerns Escherichia coli. As to the kind of experiment: Antibacterial activity against Escherichia coli DH5alpha pB-ges-13 plasmid in presence of 2 ug/ml clavulanic acid. It counts as functional.
Experiment [10] deals with Escherichia coli. The experiment can be described thus: Antibacterial activity against Escherichia coli DH5alpha pB-ges-1in presence of 2 ug/ml clavulanic acid. It counts as functional.
The test system of experiment [11] is Escherichia coli. The experiment can be described thus: Antibacterial activity against Escherichia coli DH5alpha in presence of 2 ug/ml clavulanic acid. It counts as functional.
Experiment [12] has as its system Pseudomonas aeruginosa. As to the kind of experiment: microbe, parasite or virus in culture. The settings on record: NL68.
The next experiment concerns the target Beta-lactamase GES-13 (Pseudomonas aeruginosa, UniProt D1MIX9). As to the kind of experiment: Inhibition of Pseudomonas aeruginosa GES-13 beta lactamase. In a few lines: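 GES-13 purified from E. coli DH5α carrying pB-ges13: sonicated in 20 mM Tris pH 8.0, then Q-Sepharose and S-Sepharose chromatography, >95% pure by SDS-PAGE. Enzyme preincubated with a range of inhibitor concentrations for 3 min at 30°C. Residual hydrolysis of 100 μM cephalothin reporter followed spectrophotometrically. Value given as IC50.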

One may read the IC50 as the point on the concentration scale where inhibition reaches its midpoint. Low readings indicate greater potency in that assay, high ones weaker potency in that assay.

Molecules are shown by their SMILES. ≈ marks a conversion by molar mass, not a printed value. Bounds are passed on as bounds.

Sequence of Beta-lactamase GES-13 (D1MIX9 whole entry): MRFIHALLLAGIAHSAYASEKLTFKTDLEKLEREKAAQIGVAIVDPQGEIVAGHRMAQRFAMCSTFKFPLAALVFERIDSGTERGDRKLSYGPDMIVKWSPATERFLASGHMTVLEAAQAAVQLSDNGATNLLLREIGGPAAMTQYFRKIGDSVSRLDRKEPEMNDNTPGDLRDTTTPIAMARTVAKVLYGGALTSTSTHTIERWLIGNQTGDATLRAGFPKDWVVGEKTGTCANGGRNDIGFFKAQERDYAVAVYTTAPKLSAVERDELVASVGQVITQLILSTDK

Consider `C[C@@H](O)[C@H]1C(=O)N2C(C(=O)O)=C(S[C@@H]3CN[C@H](C(=O)N(C)C)C3)[C@H](C)[C@H]12` [MEROPENEM], for which the MIC in the experiment on Pseudomonas aeruginosa [1] is 32 µg/mL (≈ 83.4 µM); in the experiment on Escherichia coli [2] it was no more than 0.06 µg/mL; in the experiment on Escherichia coli [3], no more than 0.06 µg/mL; against Escherichia coli [4] it was no more than 0.06 µg/mL.
Turning to `CO/N=C(\C(=O)N[C@@H]1C(=O)N2C(C(=O)[O-])=C(C[N+]3(C)CCCC3)CS[C@H]12)c1csc(N)n1`, the MIC is 64 µg/mL (≈ 133 µM) in the experiment on Pseudomonas aeruginosa [1] and 1 µg/mL (≈ 2.08 µM) with Escherichia coli [3].
For `CCN1CCN(C(=O)N[C@@H](C(=O)N[C@@H]2C(=O)N3[C@@H]2SC(C)(C)[C@@H]3C(=O)O)c2ccccc2)C(=O)C1=O` [PIPERACILLIN], the MIC against Pseudomonas aeruginosa [1] was 256 µg/mL (≈ 495 µM); in the experiment with Escherichia coli [2] it was 64 µg/mL (≈ 124 µM); against Escherichia coli [3] it was 64 µg/mL (≈ 124 µM); against Escherichia coli [4] it was 1 µg/mL (≈ 1.93 µM); in the experiment on Pseudomonas aeruginosa [5], 128 µg/mL; with Escherichia coli [6], 2 µg/mL (≈ 3.86 µM). Moreover, the figures for the MIC against Escherichia coli [7] and in the experiment with Escherichia coli [8] were 16 µg/mL (≈ 30.9 µM) and 0.5 µg/mL (≈ 0.966 µM), respectively.
Turning to `CC(C)(O/N=C(\C(=O)N[C@@H]1C(=O)N2C(C(=O)[O-])=C(C[n+]3ccccc3)CS[C@H]12)c1csc(N)n1)C(=O)O` [CEFTAZIDIME], the MIC was no less than 512 µg/mL with Pseudomonas aeruginosa [1]; no less than 512 µg/mL with Escherichia coli [2]; 256 µg/mL (≈ 468 µM) with Escherichia coli [3]; 0.5 µg/mL (≈ 0.915 µM) with Escherichia coli [4]; 16 µg/mL with Escherichia coli [9]; 16 µg/mL with Escherichia coli [10]. Further, the MIC was 0.5 µg/mL in the experiment on Escherichia coli [11]; 256 µg/mL in the experiment with Pseudomonas aeruginosa [5]; no less than 512 µg/mL against Pseudomonas aeruginosa [12]; 4 µg/mL (≈ 7.32 µM) in the experiment with Escherichia coli [6]; 16 µg/mL (≈ 29.3 µM) in the experiment on Escherichia coli [7]; 0.5 µg/mL (≈ 0.915 µM) against Escherichia coli [8].
As for `C[C@@H](O)[C@H]1C(=O)N2C(C(=O)O)=C(SCCNC=N)C[C@H]12` [IMIPENEM ANHYDROUS], the MIC is 16 µg/mL (≈ 53.4 µM) against Pseudomonas aeruginosa [1] and 16 µg/mL with Pseudomonas aeruginosa [5]. Further, the IC50 against Beta-lactamase GES-13 is 150 nM.
`CO/N=C(\C(=O)N[C@@H]1C(=O)N2C(C(=O)O)=C(CSc3nc(=O)c(O)nn3C)CS[C@H]12)c1csc(N)n1` [CEFTRIAXONE]: the MIC stood at 16 µg/mL (≈ 28.9 µM) against Escherichia coli [2], 16 µg/mL (≈ 28.9 µM) in the experiment with Escherichia coli [3] and 0.12 µg/mL (≈ 0.216 µM) in the experiment on Escherichia coli [4].
As for `N[C@@H](C(=O)N[C@@H]1C(=O)N2C(C(=O)O)=C(Cl)CS[C@H]12)c1ccccc1` [CEFACLOR ANHYDROUS], the MIC in the experiment on Escherichia coli [2] is no less than 512 µg/mL; against Escherichia coli [3] it was no less than 512 µg/mL; in the experiment with Escherichia coli [4], 4 µg/mL (≈ 10.9 µM).
In the case of `C[C@H]1[C@H](NC(=O)/C(=N\OC(C)(C)C(=O)O)c2csc(N)n2)C(=O)N1S(=O)(=O)O` [AZTREONAM], the MIC turned out to be 8 µg/mL (≈ 18.4 µM) in the experiment with Escherichia coli [2] and 1 µg/mL (≈ 2.3 µM) against Escherichia coli [3].
In the case of `CO/N=C(\C(=O)N[C@@H]1C(=O)N2C(C(=O)O)=C(COC(N)=O)CS[C@H]12)c1ccco1` [CEFUROXIME], the MIC is no less than 512 µg/mL in the experiment with Escherichia coli [2], no less than 512 µg/mL in the experiment on Escherichia coli [3] and 2 µg/mL (≈ 4.71 µM) against Escherichia coli [4].
With `CO/N=C(\C(=O)N[C@@H]1C(=O)N2C(C(=O)O)=C(COC(C)=O)CS[C@H]12)c1csc(N)n1` [CEFOTAXIME], the MIC turned out to be 8 µg/mL (≈ 17.6 µM) with Escherichia coli [2], 4 µg/mL (≈ 8.78 µM) with Escherichia coli [3] and 0.12 µg/mL (≈ 0.263 µM) against Escherichia coli [4].
Consider `CC1(C)S[C@@H]2[C@H](NC(=O)[C@H](C(=O)O)c3ccsc3)C(=O)N2[C@H]1C(=O)O` [TICARCILLIN], for which the MIC in the experiment on Pseudomonas aeruginosa [1] is no less than 512 µg/mL; against Escherichia coli [2], no less than 512 µg/mL; against Escherichia coli [3] it was no less than 512 µg/mL; with Escherichia coli [4], 2 µg/mL (≈ 5.2 µM); with Escherichia coli [9] it was 16 µg/mL; with Escherichia coli [10] it was 32 µg/mL. For the same compound, the MIC in the experiment on Escherichia coli [11] was 2 µg/mL; in the experiment with Pseudomonas aeruginosa [12], no less than 512 µg/mL.
In the case of `CO[C@@]1(NC(=O)Cc2cccs2)C(=O)N2C(C(=O)O)=C(COC(N)=O)CS[C@@H]21` [CEFOXITIN], the MIC was found to be 8 µg/mL (≈ 18.7 µM) against Escherichia coli [2], 8 µg/mL (≈ 18.7 µM) in the experiment with Escherichia coli [3] and 4 µg/mL (≈ 9.36 µM) against Escherichia coli [4].
For the compound `CC1(C)S[C@@H]2[C@H](NC(=O)[C@H](N)c3ccc(O)cc3)C(=O)N2[C@H]1C(=O)O` [AMOXICILLIN], the MIC with Escherichia coli [2] is no less than 512 µg/mL; with Escherichia coli [3], no less than 512 µg/mL; against Escherichia coli [4], 2 µg/mL (≈ 5.47 µM); with Escherichia coli [9], 32 µg/mL; in the experiment on Escherichia coli [10] it was 64 µg/mL; with Escherichia coli [11] it was 2 µg/mL.
